Many of the other results were omitted from the sample, so hits are more common in it than they were.
DYRK1A inh: Dyrk1A (rat) kinase inhibition; Q63470; ADP-Glo luminescence, NFATc1 peptide; inhibition, % at 12.5 µM; hit rate 0.43% among 310,000; in the data active means inhibition above about 50%;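 further: plate controls were vehicle with enzyme for no effect and no enzyme for full effect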
GSK3B inh: human GSK3beta kinase inhibition. P49841. GST-GSK3beta kinase, ADP-Glo luminescence, 60 min; active compounds read low. activity score (negative = inhibition), % at 10 µM. hit rate 0.038% among 300,000. AID 2097;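 active means more than half of replicate wells score below -50%, meaning over 50% inhibition versus plate controls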;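 further: 0% = median DMSO wells and -100% = median GW8510 positive control wells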
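Assay system: GST-fused GSK3beta enzyme, cell-free / Medium: Tris pH 7.5 buffer with MgCl2, DTT, BSA, heparin / Also added: peptide substrate plus 25 µM ATP (final) / Compound: 10 µM single point / Timing: kinase reaction with compound 60 min at room temperature / Detection: ADP-Glo luminescence / Benchmarks: DMSO neutral wells and GW8510 at 20 µM as positive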
CDK5 p35 inh: CDK5/p35 (human) kinase inhibition; Recombinant CDK5/p35, ADP-Glo luminescence, 60 min; inhibition, % at 10 µM; hit rate 0.01% among 330,000; AID 488839;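 active means highest replicate inhibition of at least 50% and at least 75% of replicates reaching 50%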;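 further: plate controls were DMSO neutral control for no effect and GW8510 at 10 µM for full effect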
Target sequence (Q00535 whole entry, looked up): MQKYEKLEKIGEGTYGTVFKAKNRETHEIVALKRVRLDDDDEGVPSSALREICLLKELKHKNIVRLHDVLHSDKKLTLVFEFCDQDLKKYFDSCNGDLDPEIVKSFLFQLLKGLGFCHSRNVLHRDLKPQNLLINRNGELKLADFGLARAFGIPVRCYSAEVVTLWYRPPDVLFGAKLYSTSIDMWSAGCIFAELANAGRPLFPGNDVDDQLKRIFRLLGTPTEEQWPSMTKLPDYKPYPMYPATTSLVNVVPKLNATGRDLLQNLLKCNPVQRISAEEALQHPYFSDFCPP
Target sequence (Q15078 whole entry, looked up): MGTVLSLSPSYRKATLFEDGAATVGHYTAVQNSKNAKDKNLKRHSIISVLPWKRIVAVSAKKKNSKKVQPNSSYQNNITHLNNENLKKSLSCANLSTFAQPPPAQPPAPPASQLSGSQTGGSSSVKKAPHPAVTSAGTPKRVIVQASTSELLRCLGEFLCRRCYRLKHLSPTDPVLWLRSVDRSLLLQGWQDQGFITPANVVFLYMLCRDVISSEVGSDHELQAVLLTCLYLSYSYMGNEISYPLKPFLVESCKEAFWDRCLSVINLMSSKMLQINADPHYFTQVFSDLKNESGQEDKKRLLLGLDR
GSK3A inh: blocks human GSK-3 alpha kinase. ADP-Glo luminescence, 60 min. inhibition, % at 10 µM. AID 2650. P49840. hit rate 0.1% among 320,000;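 active means more than half of replicates show inhibition above 20%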;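 further: GST-tagged GSK-3 alpha with peptide substrate and 25 µM ATP; 0% = DMSO neutral wells and 100% = GW8510 positive control wells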
STK33 inh: human STK33 kinase inhibition | Q9BYT3 | purified STK33, MBP phosphorylation, ADP-Glo luminescence | hit rate 0.073% among 320,000 | inhibition, % at 10 µM;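 active means inhibition at or above 25%, using the most active replicate where run in duplicate; inactive means inhibition below 25%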
Dyrk1A artifact: counter-screen for Dyrk1A inhibitors: ADP-Glo luciferase artifacts; shares compounds with DYRK1A inh; ADP-Glo luciferase artifact assay, no Dyrk1A, luminescence; AC50, µM (doses to about 12 µM), for inactives: top-dose activity change, negative = inhibition; 1,300 tested, under 10 active; AID 588348;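 active means fitted half-maximal dose AC50 no more than ten times the top valid tested dose, with luminescence dropping as dose rises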
The depositor's hits bear a star.

For COc1ccc(S(N)(=O)=O)cc1C(=O)NCCCN1CCN(c2ccc(C)cc2)CC1 the results were DYRK1A inh 4, GSK3B inh 3, CDK5 p35 inh 0, GSK3A inh 11 and STK33 inh 1.
For C[C@H]1CN([C@@H](C)CO)C(=O)c2cc(NC(=O)CCN3CCOCC3)ccc2O[C@H]1CN(C)C(=O)Nc1ccc(F)cc1 the results were DYRK1A inh -2, CDK5 p35 inh -1, GSK3A inh -2 and STK33 inh -1.
Screening COc1ccc(-c2c3c(cc(C)[n+]2[O-])oc2ccc(OC)cc23)cc1 returned DYRK1A inh 45, GSK3B inh -44, GSK3A inh 34 and STK33 inh 1.
For COc1ccc2c3c([nH]c2c1)C(C)N(CCC(=O)NN)CC3 (centres undefined) the results were DYRK1A inh 74*, GSK3B inh 4, CDK5 p35 inh 0, GSK3A inh 0, STK33 inh 2 and Dyrk1A artifact 10%.
`NNc1nc2c(Cl)ccc(Cl)c2s1` gave DYRK1A inh 57*, GSK3B inh 0, CDK5 p35 inh 2, GSK3A inh -3, STK33 inh -1 and Dyrk1A artifact 8%.
Cc1ccc(S(=O)(=O)CCC(=O)OCC(=O)c2c[nH]c3ccccc23)cc1 was read as DYRK1A inh 1, GSK3B inh -3, CDK5 p35 inh -2, GSK3A inh -3 and STK33 inh 1.
Screening CN1CCc2c(sc3c2c(=O)n(-c2ccccc2)c2nncn32)C1 returned DYRK1A inh 4, GSK3B inh -21, CDK5 p35 inh 2 and STK33 inh 0.
`CCCC(=O)Nc1nc(-c2ccc3c(c2)OCCO3)cs1` gave DYRK1A inh 55*, CDK5 p35 inh 0, GSK3A inh -1, STK33 inh 0 and Dyrk1A artifact 10%.
For CC(C)=CCc1cc(-c2oc3cc(O)cc(O)c3c(=O)c2O)ccc1O the results were DYRK1A inh 63*, GSK3B inh 3, CDK5 p35 inh 2, GSK3A inh 8, STK33 inh 6 and Dyrk1A artifact 10%.
For O=C1c2ccccc2C(=O)c2c(Nc3ccc(CCO)cc3)ccc(O)c21 the results were DYRK1A inh 5, GSK3B inh -1, CDK5 p35 inh -1, GSK3A inh 7 and STK33 inh 4.
Screening COc1ccc(/C=C2\SC(=O)NC2=S)cc1OC returned DYRK1A inh 58*, GSK3B inh 0, CDK5 p35 inh 0 and Dyrk1A artifact 8%.
For Oc1ccccc1N=Cc1c(O)ccc2ccccc12 the results were DYRK1A inh -1, GSK3B inh 0 and CDK5 p35 inh 0.
`O=C1C(Cl)=C(N2CCC(C(=O)O)CC2)C(=O)c2ccccc21` gave DYRK1A inh 61*, GSK3B inh -2, CDK5 p35 inh 1, GSK3A inh 10, STK33 inh 0 and Dyrk1A artifact 11%.
For Cc1[nH]nc2c1-c1nc3ccccc3nc1C(C)(C)C2 the results were DYRK1A inh 80*, GSK3B inh -5, CDK5 p35 inh 39, GSK3A inh 36, STK33 inh 10 and Dyrk1A artifact 9%.
For CCOc1ccc(NC(=S)N(CCc2c(C)[nH]c3ccc(C)cc23)Cc2cccnc2)cc1 the results were DYRK1A inh -3, GSK3B inh -2, CDK5 p35 inh 0, GSK3A inh -1 and STK33 inh 2.
Screening COc1ccc2[nH]c3c(C)c4ccncc4c(C)c3c2c1 returned DYRK1A inh 56*, GSK3B inh 3, CDK5 p35 inh -1, GSK3A inh -1, STK33 inh 6 and Dyrk1A artifact 10%.
`Nc1c(C(=O)NCc2ccccc2)nnn1Cc1ccccc1` gave DYRK1A inh 60*, GSK3B inh 7, CDK5 p35 inh 0, GSK3A inh -3, STK33 inh 0 and Dyrk1A artifact 10%.
Screening NNc1nccc(Nc2ccccc2C(=O)O)n1 returned DYRK1A inh 84*, GSK3B inh -60*, CDK5 p35 inh -2, GSK3A inh 69*, STK33 inh 20 and Dyrk1A artifact 9%.
COc1ccc(C(=O)Nc2nc3ccccc3[nH]2)cc1S(=O)(=O)N1CCOCC1 was read as DYRK1A inh 55*, GSK3B inh 1, CDK5 p35 inh 2, GSK3A inh -3, STK33 inh 7 and Dyrk1A artifact 10%.
`N/C(=N\OC(=O)COc1ccccc1)c1ccc(Cl)cc1` gave DYRK1A inh -1, GSK3B inh -5, GSK3A inh -2 and STK33 inh -1.
O=C(O)CCC(=O)Nc1ccc(N2CCCCCC2)cc1 was read as DYRK1A inh 53*, GSK3B inh 4, CDK5 p35 inh 0, GSK3A inh -3, STK33 inh -1 and Dyrk1A artifact 8%.
Screening COc1ccc2nc3cc(Cl)ccc3c(Nc3ccc(O)c(CN4CCN(C)CC4)c3)c2c1 returned DYRK1A inh 62*, CDK5 p35 inh 2 and Dyrk1A artifact 9%.
For C/C(N)=C(/C#N)C(=O)COC(=O)c1cccc(C)c1O the results were DYRK1A inh -2, GSK3B inh 1, CDK5 p35 inh -2, GSK3A inh 0 and STK33 inh -1.
For O=C(COC(=O)c1cnccn1)c1ccc(-c2ccccc2)cc1 the results were DYRK1A inh 4, GSK3B inh -2, CDK5 p35 inh -1, GSK3A inh -3 and STK33 inh -2.
Screening O=C(O)c1cc2c(s1)-c1ccccc1CC2 returned GSK3B inh 3, CDK5 p35 inh 1, GSK3A inh -2 and STK33 inh 1.
For Cc1occc1-c1nnc(SCC(=O)c2ccc(Cl)cc2)n1C the results were DYRK1A inh 10, CDK5 p35 inh 1, GSK3A inh -2 and STK33 inh -1.
Screening NS(=O)(=O)c1ccc(Nc2nc(-c3ccc(F)cc3)cs2)cc1 returned DYRK1A inh 21, GSK3B inh -8, CDK5 p35 inh 1, GSK3A inh 13 and STK33 inh 2.
`Oc1ccc2c(ccc3[nH]cnc32)c1` gave DYRK1A inh 79*, GSK3B inh 2, CDK5 p35 inh 3, GSK3A inh 2, STK33 inh 13 and Dyrk1A artifact 7%.
For O=C1/C(=C/c2cccnc2)SC(=S)N1c1ccc(F)cc1 the results were GSK3B inh -2, CDK5 p35 inh 0, GSK3A inh -1 and STK33 inh 0.
For Cc1nc(SCC(=O)NCC2CCCO2)c2c3c(sc2n1)CCCC3 (centres undefined) the results were DYRK1A inh 8, CDK5 p35 inh 0, GSK3A inh -4 and STK33 inh 0.
Cc1ccc(C(=O)N/C(=C/c2cccs2)C(=O)NCc2ccco2)cc1 was read as DYRK1A inh -5, GSK3B inh -4, CDK5 p35 inh 0, GSK3A inh -1 and STK33 inh 1.

High-throughput results (PubChem BioAssay)
